Active and inactive are the calls of the source. The rule behind the calls is not given here.
What was measured:
Zaire ebolavirus [1] = test: Antiviral activity against VSV pseudotyped Ebolavirus Mayinga expressing GFP infected in human HeLa cells assessed as inhibition of viral infection up to 50 uM pre-incubated for 2 hrs followed by viral infection and measured after 8 hrs by high content imaging analysis; type: functional, organism-based; details: 1976
How it was run: (§1)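 HeLa cells pretreated 2 h with compound, then infected with rVSV-EBOV-GP-GFP (8 h) or VSV-GFP (6 h), and stained with Cell Mask Deep Red. Relative inhibition = 1 minus (% GFP-expressing cells normalised to mock). Mean ± SD of three replicates, representative of three independent experiments.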

[2] = Drug uptake in C57Bl/6 mouse serum at 20 mg/kg/day, ip qd for 7 days measured at 24 hrs post last dose by UHPLC/MS analysis; type: ADME, organism-based; details: read-out: Drug uptake
How it was run: (§2)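 Serum from two mice dosed 20 mg/kg/day i.p. taken 24 h after the last dose. Compound quantified by UHPLC/MS and screened for M+2, M+16, M-2 and M+32 products or combinations.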

[3] = test system: Vesicular stomatitis virus; test: Antiviral activity against VSV expressing GFP infected in human HeLa cells assessed as inhibition of viral infection at 2 uM pre-incubated for 2 hrs followed by viral infection and measured after 6 hrs by cell mask deep red staining based assay; type: functional, organism-based; how it was run: as §1
[4] = Clearance in mouse liver microsomes after 1 hr; type: ADME, Microsome; details: read-out: CLH
How it was run: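 Substrate depletion with mouse or human liver microsomes, 1 h at 37 °C. Clearance (μL/min/mg) and half-life derived.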

Zaire ebolavirus [5] = test: Antiviral activity against Ebolavirus Mayinga infected in ip dosed Balb/c mouse assessed as protection against viral infection administered 2 hrs prior to viral infection daily for 6 days and measured for 14 days; type: functional, organism-based; details: 1976
[6] = Stability in plasma (unknown origin) after 1 hr at 37 degC; type: ADME, cell-free; details: read-out: Stability
How it was run: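 Compound was incubated in plasma for 1 h at 37 °C, and the percent remaining was reported.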

HeLa = test: Induction of lysosome suppression in human HeLa cells assessed as vesicular compartment expansion pretreated for 2 hrs followed by VSV pseudotyped EBOV-GP-GFP infection for 2 to 6 hrs by uranyl acetate staining based transmission electron microscopic method; type: functional, subcellular
How it was run: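 HeLa cells mock-treated or treated 2 h with compound, then left uninfected or infected with rVSV-EBOV-GP-GFP for 2 h or 6 h. Processed for transmission electron microscopy to examine vesicular compartments.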

Cytochrome P450 3A4 [7] = target: T1, Cytochrome P450 3A4 (Homo sapiens, UniProt P08684); test: Inhibition of CYP3A4 (unknown origin) using 7-benzyloxy-4-trifluoromethylcoumarin as substrate; type: ADME
T1 sequence (P08684 whole entry): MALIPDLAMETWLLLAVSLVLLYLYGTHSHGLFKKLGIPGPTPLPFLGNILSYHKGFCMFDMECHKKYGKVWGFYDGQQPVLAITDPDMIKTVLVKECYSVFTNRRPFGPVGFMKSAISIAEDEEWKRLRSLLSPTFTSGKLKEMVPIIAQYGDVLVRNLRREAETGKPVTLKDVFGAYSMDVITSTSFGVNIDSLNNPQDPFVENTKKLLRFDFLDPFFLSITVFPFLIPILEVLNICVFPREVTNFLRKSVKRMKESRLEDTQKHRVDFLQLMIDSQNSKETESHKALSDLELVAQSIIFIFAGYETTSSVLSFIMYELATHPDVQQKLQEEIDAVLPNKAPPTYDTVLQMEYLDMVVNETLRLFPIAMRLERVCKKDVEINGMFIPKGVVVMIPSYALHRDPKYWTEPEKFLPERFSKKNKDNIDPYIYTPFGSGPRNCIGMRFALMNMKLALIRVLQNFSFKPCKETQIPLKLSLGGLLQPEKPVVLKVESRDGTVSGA
How it was run: (§3)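 CYP IC50 was taken from the net fluorescent signal after incubation at 37 °C for a set time with active cytochrome P450 enzyme and a fluorescent probe substrate.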

Zaire ebolavirus [8] = test: Antiviral activity against Ebolavirus Mayinga infected in Balb/c mouse assessed as protection against viral infection by measuring host survival at 10 mg/kg, ip administered 2 hrs prior to viral infection daily for 6 days and measured for 14 days relative to control; type: functional, 1976
[9] = Toxicity in Balb/c mouse infected with Ebolavirus Mayinga assessed as weight loss at 1 to 10 mg/kg, ip administered 2 hrs prior to viral infection daily for 6 days and measured for 14 days; type: organism-based; details: in vivo, 336 h
Cytochrome P450 3A4 [10] = target: T1, Cytochrome P450 3A4; test: Inhibition of CYP3A4 (unknown origin) using 7-benzyloxyquinoline as substrate; type: ADME; how it was run: as §3
[11] = Drug metabolism in C57Bl/6 mouse assessed as reduction metabolite formation at 20 mg/kg/day, ip qd for 7 days measured at 24 hrs post last dose by UHPLC/MS analysis; type: ADME, organism-based; details: in vivo; how it was run: as §2
Zaire ebolavirus [12] = test: Antiviral activity against Ebolavirus Mayinga infected in Balb/c mouse assessed as protection against viral infection at 1 to 5 mg/kg, ip administered 2 hrs prior to viral infection daily for 6 days and measured for 14 days relative to control; type: functional, 1976
[13] = test system: Vesicular stomatitis virus; test: Antiviral activity against VSV expressing GFP infected in human HeLa cells assessed as inhibition of viral infection at 0.1 uM pre-incubated for 2 hrs followed by viral infection and measured after 6 hrs by cell mask deep red staining based assay; type: functional, organism-based; how it was run: as §1
Cytochrome P450 3A4 [14] = target: T1, Cytochrome P450 3A4; test: Inhibition of CYP3A4 (unknown origin) using dibenzylfluorescein as substrate; type: ADME; how it was run: as §3
[15] = test system: Vesicular stomatitis virus; test: Antiviral activity against VSV expressing GFP infected in human HeLa cells assessed as inhibition of viral infection at 50 uM pre-incubated for 2 hrs followed by viral infection and measured after 6 hrs by cell mask deep red staining based assay; type: functional, organism-based; how it was run: as §1
Cytochrome P450 2C19 = Cytochrome P450 2C19 (Homo sapiens, UniProt P33261); test: Inhibition of CYP2C19 (unknown origin) using CEC as substrate; type: ADME; how it was run: as §3
Chain of Cytochrome P450 2C19 (P33261 whole entry): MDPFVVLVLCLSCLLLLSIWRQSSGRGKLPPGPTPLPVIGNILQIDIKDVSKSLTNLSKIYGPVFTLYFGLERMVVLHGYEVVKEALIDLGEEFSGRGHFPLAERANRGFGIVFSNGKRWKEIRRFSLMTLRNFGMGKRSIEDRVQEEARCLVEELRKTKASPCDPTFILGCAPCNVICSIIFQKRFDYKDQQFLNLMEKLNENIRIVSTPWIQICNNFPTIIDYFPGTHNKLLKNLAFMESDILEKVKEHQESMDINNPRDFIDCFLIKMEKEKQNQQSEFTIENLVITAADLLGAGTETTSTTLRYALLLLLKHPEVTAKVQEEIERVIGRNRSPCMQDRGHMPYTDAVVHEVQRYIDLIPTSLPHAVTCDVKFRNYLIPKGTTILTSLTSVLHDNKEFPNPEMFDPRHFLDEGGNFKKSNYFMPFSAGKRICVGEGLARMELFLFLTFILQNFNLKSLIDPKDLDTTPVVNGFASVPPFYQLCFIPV

[16] = Apparent permeability from basolateral to apical side in MDCK cells; type: ADME, cell-based, Canis lupus familiaris; details: dog
How it was run: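 Apparent permeability measured in MDCK cell monolayers, apical→basolateral and basolateral→apical directions, three biological replicates.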

[17] = Myelotoxicity in 6 hrs post fertilized transgenic mpx:GFP zebrafish embryo assessed as reduction in neutrophil occurrence up to 20 uM measured at 72 hrs hrs post fertilization by fluorescence assay; set-up: species or system Danio rerio
How it was run: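 Tg(mpx:GFP) zebrafish embryos with GFP-labelled neutrophils were treated with compound. At 72 hpf, neutrophil fluorescence of the whole embryo and neutrophil occurrence were assessed.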

[18] = Drug uptake in C57Bl/6 mouse serum at 10 mg/kg/day, ip qd for 7 days measured on day 7 at 5 to 240 mins post dose by UHPLC/MS analysis; type: ADME, organism-based; details: in vivo, read-out: Drug uptake
[19] = Hepatotoxicity in 6 hrs post fertilized transgenic l-fabp:EGFP zebrafish embryo assessed as change in liver area index up to 40 uM up to 120 hrs post fertilization by fluorescence assay; type: toxicity, Danio rerio; details: in vivo
How it was run: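 Tg(l-fabp:EGFP) zebrafish embryos exposed from 6 hpf. At 120 hpf, liver area index (liver area/lateral body area) and liver fluorescence assessed by in vivo imaging.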

Ebolavirus = test: Antiviral activity against Ebolavirus infected in mouse assessed as protection against viral infection at 10 mg/kg/day relative to control; type: functional
[20] = Drug uptake in C57Bl/6 mouse serum at 10 mg/kg/day, ip qd for 7 days measured on day 5 at 15 to 180 mins post dose by UHPLC/MS analysis; type: ADME, organism-based; details: in vivo, read-out: Drug uptake

**Q.** Which Activity (Zaire ebolavirus [1]) does the source give for `Cl.Cl.Cl.Cl.c1cc(NCCCCN2CCOCC2)c2ccc3c(ccc4c(NCCN5CCOCC5)ccnc43)c2n1` here?
**A.** Active

**Q.** What about the concentration at 24 h [2] of the same compound?
**A.** 350 to 1200 nM

**Q.** What about the Activity [3] of the same compound?
**A.** inactive

**Q.** What about the microsomal CLint [4] of the same compound?
**A.** 22.3 µL/min/mg

**Q.** What about the Activity (Zaire ebolavirus [5]) of the same compound?
**A.** Dose-dependent effect

**Q.** What about the remaining at 1 h [6] of the same compound?
**A.** 60%

**Q.** And the Activity (HeLa)?
**A.** Active

**Q.** And the INH (Cytochrome P450 3A4 [7])?
**A.** > 10 µM

**Q.** And the Activity (Zaire ebolavirus [8])?
**A.** 100%

**Q.** What about the Activity [9] of the same compound?
**A.** Non-Toxic

**Q.** And the INH (Cytochrome P450 3A4 [10])?
**A.** > 10 µM

**Q.** And the Drug metabolism [11]?
**A.** Metabolite_Notdetected

**Q.** And the Activity (Zaire ebolavirus [12])?
**A.** 50%

**Q.** And the Activity [13]?
**A.** inactive

**Q.** What about the INH (Cytochrome P450 3A4 [14]) of the same compound?
**A.** > 10 µM

**Q.** And the Activity [15]?
**A.** Active

**Q.** What about the INH (Cytochrome P450 2C19) of the same compound?
**A.** > 10 µM

**Q.** And the Papp B→A [16]?
**A.** 43.2 to 67.3 ×10⁻⁶ cm/s

**Q.** Which results are given for `Cl.Cl.Cl.Cl.c1cc(NCCN2CCOCC2)c2ccc3c(ccc4c(NCCN5CCOCC5)ccnc43)c2n1`?
**A.** Activity [17]: Non-Toxic; concentration [18]: 460 to 650 nM; Activity [19]: Non-Toxic; Activity (Ebolavirus): 90%; concentration [20]: 460 to 1030 nM
